pIC50: −log10 of the molar value.
Assays:
[1] = target: T1, Amine oxidase [flavin-containing] A (Homo sapiens, UniProt P21397); assay: Inhibition of MAOA by spectrofluorimetry
T1 sequence (P21397 whole entry): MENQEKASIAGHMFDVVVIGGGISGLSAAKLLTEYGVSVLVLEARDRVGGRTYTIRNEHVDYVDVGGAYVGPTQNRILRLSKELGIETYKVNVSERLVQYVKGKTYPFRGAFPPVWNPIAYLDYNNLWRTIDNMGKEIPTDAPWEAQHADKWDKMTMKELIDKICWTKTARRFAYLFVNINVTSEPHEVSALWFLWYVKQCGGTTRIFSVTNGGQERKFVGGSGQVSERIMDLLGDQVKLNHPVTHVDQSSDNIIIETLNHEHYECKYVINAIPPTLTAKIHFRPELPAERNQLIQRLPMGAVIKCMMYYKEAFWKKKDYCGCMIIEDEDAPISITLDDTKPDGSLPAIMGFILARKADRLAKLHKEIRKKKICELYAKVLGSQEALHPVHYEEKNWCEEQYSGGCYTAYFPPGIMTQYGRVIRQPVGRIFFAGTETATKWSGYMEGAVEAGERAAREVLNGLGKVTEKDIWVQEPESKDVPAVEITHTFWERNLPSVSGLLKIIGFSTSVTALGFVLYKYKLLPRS
Method in brief: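 Fluorescence-based microplate assay for MAO-A and MAO-B inhibition, following the group's earlier reported method. Click reaction mixtures, made with CuSO4 and sodium ascorbate in t-BuOH/H2O (1:1) over 24 h, were diluted into 96-well plates from 0 to 100 μM. Fluorescence was read at λex 360 nm and λem 460 nm.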

[2] = target: T2, Amine oxidase [flavin-containing] B (Homo sapiens, UniProt P27338); assay: Inhibition of MAOB by spectrofluorimetry
T2 sequence (P27338 whole entry): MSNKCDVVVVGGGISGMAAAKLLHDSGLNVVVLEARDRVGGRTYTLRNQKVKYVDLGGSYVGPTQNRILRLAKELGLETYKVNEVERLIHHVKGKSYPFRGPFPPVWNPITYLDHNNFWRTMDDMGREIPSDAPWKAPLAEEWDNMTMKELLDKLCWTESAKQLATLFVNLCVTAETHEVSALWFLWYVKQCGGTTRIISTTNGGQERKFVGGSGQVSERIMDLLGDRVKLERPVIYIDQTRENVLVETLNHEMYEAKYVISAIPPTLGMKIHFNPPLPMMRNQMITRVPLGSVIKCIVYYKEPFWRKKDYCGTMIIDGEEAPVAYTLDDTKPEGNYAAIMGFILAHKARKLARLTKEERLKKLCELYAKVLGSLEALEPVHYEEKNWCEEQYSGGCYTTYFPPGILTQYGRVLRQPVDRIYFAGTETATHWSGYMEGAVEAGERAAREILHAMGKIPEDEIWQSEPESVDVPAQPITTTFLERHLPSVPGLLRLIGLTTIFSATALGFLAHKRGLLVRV

[3] = Selectivity ratio, ratio of IC50 for MAOB to IC50 for MAOA

Row | pIC50 [1] | pIC50 [2] | Ratio IC50 [3] | SMILES
1 | 4.29 | 4.21 | 0.95 | NCc1cn(-c2cccc(C(=O)O)c2)nn1
2 | 6.01 | 3.29 | 526 | NCc1cn(-c2ccccc2)nn1
3 | 4.71 | 4.25 | 2.89 | NCc1cn(-c2ccc(C(=O)O)cc2)nn1
4 | 6.08 | 3.94 | 140 | NCc1cn(-c2ccncc2)nn1
